According to ChEMBL document CHEMBL1155976, “Synthesis and preliminary pharmacological evaluation of imidazo[2,1-f]purine-2,4-dione derivatives” (Eur J Med Chem, 2009):
Calls of active or inactive are those of the source. The calls are words filed in the database; no cut-off is given here.

Legend:
[1] = test system: Mus musculus; assay: Agonist activity at 5HT1A receptor in Swiss albino mouse assessed as decrease in rectal temperature at 10 mg/kg, ip after 120 mins; type: functional, organism-based; set-up: dose 10 mg/kg
In short: (§1)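 Male Albino Swiss mice (24–28 g), free food and water, room at 20 ± 1 °C; test agent suspended in 1% aqueous Tween 80, given ip at 10 ml/kg. Rectal temperature read with a thermometer at 30, 60, 90 and 120 min after dosing. Result expressed as Δt from basal temperature taken at the start; six to ten animals per group, each used once.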

[2] = test system: Mus musculus; assay: Antidepressant activity in Swiss albino mouse assessed as reduction of immobility time at 30 mg/kg, ip administered 30 mins before test by forced swimming test; type: functional; settings: route intraperitoneal
In short: (§2)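 Male Albino Swiss mice (24–28 g); agent suspended in 1% aqueous Tween 80, ip 10 ml/kg, 30 min before the test. Total immobility time scored over the last 4 min of a 6-min swim session. n = 8–10 mice per group; mean ± SEM, compared with vehicle.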

[3] = test system: Mus musculus; assay: Agonist activity at 5HT1A receptor in Swiss albino mouse assessed as decrease in rectal temperature at 5 mg/kg, ip after 120 mins; type: functional, organism-based; set-up: dose 5 mg/kg; in short: as §1
[4] = test system: Mus musculus; assay: Agonist activity at 5HT1A receptor in Swiss albino mouse assessed as decrease in rectal temperature at 10 mg/kg, ip after 30 mins in presence of WAY 100635 administered 15 mins before drug challenge; type: functional, organism-based; set-up: dose 10 mg/kg
In short: (§3)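 Male Albino Swiss mice (24–28 g). WAY 100635 (0.1 mg/kg, sc, in distilled water) given 15 min before test agent (ip, suspended in 1% Tween 80, 10 ml/kg). Rectal temperature recorded 30 and 60 min after test agent injection. Expressed as Δt versus basal temperature at the start of the experiment.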

[5] = target: 5-hydroxytryptamine receptor 2A (Rattus norvegicus, UniProt P14842); assay: Displacement of [3H]ketanserin from 5HT2A receptor in rat cerebral cortex after 20 mins by liquid scintillation counting; type: tissue-based
In short: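 Rat cerebral cortex homogenised in 50 mM Tris-HCl pH 7.7, spun at 32000 × g, preincubated 10 min at 37 °C, resuspended in 50 volumes. Incubated with 0.6 nM [3H]-ketanserin and test agent (10^-10 to 10^-4 M) at 37 °C for 20 min; mianserin as displacer. GF/B filtration, scintillation counting; Ki from ≥3 experiments, 10 concentrations in triplicate.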

[6] = test system: Mus musculus; assay: Anxiolytic activity in Swiss albino mouse assessed as number of punished crossings at 30 mg/kg, ip administered 30 mins before test measured for 60s by four plate test; type: functional; settings: route intraperitoneal
In short: (§4)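 Male Albino Swiss mice. Box with four metal floor plates separated by 4 mm gaps; 120 V between adjacent plates for 0.5 s delivered on crossing. Mice explored 15 s before testing. Agent (ip, 1% Tween 80) given 30 min before the test. Punished crossings counted; n = 10 mice per group, mean ± SEM.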

[7] = test system: Mus musculus; assay: Antidepressant activity in Swiss albino mouse assessed as reduction of immobility time at 20 mg/kg, ip administered 30 mins before test by forced swimming test; type: functional; settings: route intraperitoneal; in short: as §2
[8] = test system: Mus musculus; assay: Agonist activity at 5HT1A receptor in Swiss albino mouse assessed as decrease in rectal temperature at 10 mg/kg, ip after 90 mins; type: functional, organism-based; set-up: dose 10 mg/kg; in short: as §1
[9] = test system: Mus musculus; assay: Anxiolytic activity in Swiss albino mouse assessed as number of punished crossings at 20 mg/kg, ip. administered 30 mins before test measured for 60s by four plate test; type: functional; in short: as §4
[10] = test system: Mus musculus; assay: Agonist activity at 5HT1A receptor in Swiss albino mouse assessed as decrease in rectal temperature at 10 mg/kg, ip after 60 mins; type: functional, organism-based; set-up: dose 10 mg/kg; in short: as §1
[11] = test system: Mus musculus; assay: Agonist activity at 5HT1A receptor in Swiss albino mouse assessed as decrease in rectal temperature at 5 mg/kg, ip after 30 mins; type: functional, organism-based; set-up: dose 5 mg/kg; in short: as §1
[12] = test system: Mus musculus; assay: Agonist activity at 5HT1A receptor in ip dosed Swiss albino mouse assessed as decrease in rectal temperature; type: functional, organism-based; in short: as §1
[13] = target: D(2) dopamine receptor (Rattus norvegicus, UniProt P61169); assay: Displacement of [3H]spiperone from dopamine D2 receptor in rat striatum membrane after 30 mins by liquid scintillation counting; type: cell membranes
In short: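 Rat striatum homogenised in 50 mM potassium phosphate pH 7.4 and spun twice at 20000 × g. Membranes (3 mg wet weight) incubated with 1 nM [3H]-spiperone and test agent in 0.5 ml for 30 min at 37 °C. Nonspecific binding with (+)butaclamol. GF/B filtration, two washes with ice-cold buffer, scintillation counting; Ki from ≥3 experiments, 10 concentrations in triplicate.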

[14] = test system: Mus musculus; assay: Agonist activity at 5HT1A receptor in Swiss albino mouse assessed as decrease in rectal temperature at 10 mg/kg, ip after 30 mins; type: functional, organism-based; set-up: dose 10 mg/kg; in short: as §1
[15] = target: T1, 5-hydroxytryptamine receptor 1A (Rattus norvegicus, UniProt P19327); assay: Displacement of [3H]8-OH-DPAT from 5HT1A receptor in rat cerebral cortex after 15 mins by liquid scintillation counting; type: tissue-based
T1 sequence (P19327 whole entry): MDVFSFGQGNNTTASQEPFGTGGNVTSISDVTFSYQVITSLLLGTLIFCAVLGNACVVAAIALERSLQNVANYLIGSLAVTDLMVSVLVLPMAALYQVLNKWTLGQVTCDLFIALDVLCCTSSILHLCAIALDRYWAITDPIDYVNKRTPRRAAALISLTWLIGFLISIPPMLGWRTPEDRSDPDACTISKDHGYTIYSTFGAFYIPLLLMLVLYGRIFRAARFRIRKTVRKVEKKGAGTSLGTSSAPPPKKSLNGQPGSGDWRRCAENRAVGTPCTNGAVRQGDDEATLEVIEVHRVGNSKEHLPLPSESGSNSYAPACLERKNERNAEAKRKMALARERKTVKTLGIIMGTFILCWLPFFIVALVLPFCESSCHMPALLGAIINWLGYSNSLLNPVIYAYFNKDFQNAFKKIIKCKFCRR

[16] = test system: Rattus norvegicus; assay: Behavioral activity in Wistar rat assessed as induction of lower lip retraction at 10 to 20 mg/kg, ip; type: functional, organism-based
In short: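 Male Wistar rats (290–310 g); agent ip in 1% Tween 80 at 2 ml/kg. Rats housed singly in cages and scored 15, 30 and 45 min after dosing: 0 = lower incisors not visible, 0.5 = partly, 1 = fully visible. Maximum total score 3 per rat.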

[17] = test system: Mus musculus; assay: Agonist activity at 5HT1A receptor in Swiss albino mouse assessed as decrease in rectal temperature at 10 mg/kg, ip after 60 mins in presence of WAY 100635 administered 15 mins before drug challenge; type: functional, organism-based; set-up: dose 10 mg/kg; in short: as §3
[18] = test system: Mus musculus; assay: Agonist activity at 5HT1A receptor in Swiss albino mouse assessed as decrease in rectal temperature at 5 mg/kg, ip after 90 mins; type: functional, organism-based; set-up: dose 5 mg/kg; in short: as §1
[19] = test system: Mus musculus; assay: Agonist activity at 5HT1A receptor in Swiss albino mouse assessed as decrease in rectal temperature at 5 mg/kg, ip after 60 mins; type: functional, organism-based; set-up: dose 5 mg/kg; in short: as §1
[20] = test system: Rattus norvegicus; assay: Behavioral activity in Wistar rat assessed as reduction of 8-OH-DPAT-induced lower lip retraction at 10 to 20 mg/kg, ip administered 45 mins before 8-OH-DPAT challenge; type: functional, organism-based
[21] = test system: Mus musculus; assay: Sedative activity in Swiss albino mouse assessed as reduction on spontaneous locomotor activity at 20 mg/kg, ip administered 30 mins before test measured for 6 mins; type: ADME, organism-based; set-up: dose 20 mg/kg, route intraperitoneal; settings: in vivo, 0.1 h
In short: (§5)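 Male Albino Swiss mice (24–28 g); agent ip in 1% Tween 80, 30 min before the test. Locomotor activity counted as number of crossings during 6-min and 30-min sessions. n = 8–10 mice per group; mean ± SEM versus vehicle.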

[22] = test system: Mus musculus; assay: Sedative activity in Swiss albino mouse assessed as reduction on spontaneous locomotor activity at 20 mg/kg, ip administered 30 mins before test measured for 30 mins; type: ADME, organism-based; set-up: dose 20 mg/kg, route intraperitoneal; settings: in vivo, 0.5 h; in short: as §5
[23] = test system: Mus musculus; assay: Anxiolytic activity in Swiss albino mouse assessed as number of punished crossings at 10 mg/kg, ip administered 30 mins before test measured for 60s by four plate test; type: functional; settings: route intraperitoneal; in short: as §4
[24] = test system: Mus musculus; assay: Antidepressant activity in Swiss albino mouse assessed as reduction of immobility time at 10 mg/kg, ip administered 30 mins before test by forced swimming test; type: functional; settings: route intraperitoneal; in short: as §2
[25] = test system: Mus musculus; assay: Sedative activity in Swiss albino mouse assessed as reduction on spontaneous locomotor activity at 30 mg/kg, ip administered 30 mins before test measured for 6 mins; type: ADME, organism-based; set-up: dose 30 mg/kg, route intraperitoneal; settings: in vivo, 0.1 h; in short: as §5
[26] = test system: Mus musculus; assay: Sedative activity in Swiss albino mouse assessed as reduction on spontaneous locomotor activity at 30 mg/kg, ip administered 30 mins before test measured for 30 mins; type: ADME, organism-based; set-up: dose 30 mg/kg, route intraperitoneal; settings: in vivo, 0.5 h; in short: as §5

Chain of D(2) dopamine receptor (P61169 whole entry): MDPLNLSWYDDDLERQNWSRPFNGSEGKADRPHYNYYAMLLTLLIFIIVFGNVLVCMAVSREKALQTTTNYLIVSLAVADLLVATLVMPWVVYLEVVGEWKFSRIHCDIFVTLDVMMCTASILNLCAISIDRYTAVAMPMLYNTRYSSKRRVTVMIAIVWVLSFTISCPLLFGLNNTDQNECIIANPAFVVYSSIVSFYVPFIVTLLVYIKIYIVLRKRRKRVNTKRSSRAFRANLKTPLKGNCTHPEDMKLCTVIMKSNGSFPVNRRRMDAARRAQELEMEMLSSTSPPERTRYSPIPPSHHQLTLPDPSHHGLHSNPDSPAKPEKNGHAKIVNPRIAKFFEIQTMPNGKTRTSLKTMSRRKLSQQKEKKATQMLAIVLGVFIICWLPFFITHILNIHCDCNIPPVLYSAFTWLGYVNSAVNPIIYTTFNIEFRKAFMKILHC
Chain of 5-hydroxytryptamine receptor 2A (P14842 whole entry): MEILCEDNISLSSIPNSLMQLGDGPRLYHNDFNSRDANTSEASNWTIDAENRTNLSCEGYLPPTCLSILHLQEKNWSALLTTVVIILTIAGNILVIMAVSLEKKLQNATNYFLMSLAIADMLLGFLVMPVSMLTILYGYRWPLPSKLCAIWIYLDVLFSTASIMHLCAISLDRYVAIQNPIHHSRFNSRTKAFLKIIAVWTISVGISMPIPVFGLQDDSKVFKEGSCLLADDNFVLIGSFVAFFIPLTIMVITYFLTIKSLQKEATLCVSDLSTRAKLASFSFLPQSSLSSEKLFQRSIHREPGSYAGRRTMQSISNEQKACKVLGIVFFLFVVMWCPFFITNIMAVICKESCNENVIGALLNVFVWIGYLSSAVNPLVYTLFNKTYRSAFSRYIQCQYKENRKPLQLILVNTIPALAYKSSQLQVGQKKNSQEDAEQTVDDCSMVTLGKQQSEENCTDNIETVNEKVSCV

SMILES	deltaT [3] [°C]	deltaT [4] [°C]	Ki [5] [nM]	deltaT [8] [°C]	deltaT [10] [°C]	deltaT [11] [°C]	Activity [12]	Ki [13] [nM]	deltaT [14] [°C]	Ki [15] [nM]	further results
COc1ccccc1N1CCN(CCCn2c(-c3ccccc3)cn3c4c(=O)n(C)c(=O)n(C)c4nc23)CC1	0	-0.9	> 1000	-0.6	-0.6	-0.7	Dose-dependent effect	143	-2	5.6	deltaT [1]: -0.5 °C; Activity [2]: 172 s; Activity [6]: 3.2; Activity [7]: 169.3 s; Activity [9]: 3.5
Cn1c(=O)c2c(nc3n2CC(C(=O)NCCN2CCN(c4cccc(Cl)c4)CC2)N3)n(C)c1=O (stereo unspecified)										> 1000	
COc1ccccc1N1CCN(CCCN2CCCn3c2nc2c3c(=O)n(C)c(=O)n2C)CC1			486							2.8	
COc1ccccc1N1CCN(CCNC(=O)C2Cn3c(nc4c3c(=O)n(C)c(=O)n4C)N2)CC1 (stereo unspecified)										> 1000	
COc1ccccc1N1CCN(CCCn2c(C)cn3c4c(=O)n(C)c(=O)n(C)c4nc23)CC1	-0.1	-1	> 1000	-0.6	-0.5	-0.4	Dose-dependent effect	345	-0.9	16.8	deltaT [1]: -0.2 °C; Activity [16]: inactive; deltaT [17]: -0.9 °C; deltaT [18]: -0.3 °C; deltaT [19]: -0.4 °C; Activity [20]: inactive
Cn1c(=O)c2c(nc3n(CCCN4CCN(c5ccccc5)CC4)ccn23)n(C)c1=O	0	-0.3	> 1000	-0.4	-0.4	-0.6	Dose-dependent effect	> 1000	-1.2	24.8	Activity [2]: 88.9 s; Activity [21]: 146.4; Activity [22]: 255.6; Activity [23]: 4.7; Activity [7]: 87.9 s; Activity [24]: 147.5 s; Activity [9]: 6.3; Activity [25]: 139.2; deltaT [18]: -0.2 °C; deltaT [19]: -0.4 °C; Activity [26]: 221; Activity [20]: Active
Cn1c(=O)c2c(nc3n2CC(C(=O)NCCN2CCN(c4ccccc4)CC2)N3)n(C)c1=O (stereo unspecified)										> 1000	
Cc1cn2c3c(=O)n(C)c(=O)n(C)c3nc2n1CCCN1CCN(c2ccccc2)CC1			> 1000					> 1000		76.4	
